Laboratory results reported in ChEMBL document CHEMBL1124898, “Novel agents effective against solid tumors: the diarylsulfonylureas. Synthesis, activities, and analysis of quantitative structure-activity relationships” (J Med Chem, 1990).
In brackets after ≈: the same amount, converted by molar mass.

Columns and labels:
[1] = Antitumor activity in vivo against the 6C3HED lymphosarcoma dosed for 10 days at 150 mg/kg; assay type: functional; settings: Mus musculus, 192 h, in the assay text read “dosed for 8 days” for “dosed for 10 days”
Outline: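 Tumor fragments (about 1–2 mm) implanted sc via trochar into a subaxillary site of syngeneic mice (C3H, C57BL/6, Balb/C or DBA/2) or Holtz rats. Groups were 7–10 randomized animals. Compound was suspended in 2.5% Emulphor in 0.9% saline and given orally by gavage or ip, usually from the day after implantation. Tumor volume versus untreated controls was measured one day after the final dose and reported as % inhibition. Scoring bands: +++ 95–100%, ++ 80–94%.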

CCRF-CEM = test: Concentration required to inhibit growth of CCRF-CEM cells in culture for 72 hr to 50% of control growth; assay type: functional, cell-based; settings: Homo sapiens
[2] = Antitumor activity in vivo against the 6C3HED lymphosarcoma, dosed for 8 days at 300 mg/kg; settings: Mus musculus, 192 h
Rattus norvegicus = test: Hypoglycemic activity expressed as (Maximum reduction in blood glucose in mg/dL relative to predosing glucose level)/(time in hours at which maximum reduction occurred); assay type: functional
Outline: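 Fed male Sprague-Dawley rats (175–200 g), four per compound, received a single oral gavage dose of 200 mg/kg suspended in 5% acacia. Tail blood was sampled before dosing and at 1, 2, 3 and 5 h, and glucose was measured by glucose oxidase/peroxidase colorimetry. Each rat served as its own control. Value = maximum fall from predose glucose (mg/dL) divided by the hour at which that maximum occurred.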

[3] = Antitumor activity in vivo against the 6C3HED lymphosarcoma dosed for 8 days at 150 mg/kg; settings: Mus musculus, 192 h

| Compound | IC50 (CCRF-CEM) [µg/mL] | inhibition in vivo at 150 mg/kg [1] [%] | inhibition in vivo at 300 mg/kg [2] [%] | Ratio (Rattus norvegicus) | inhibition in vivo at 150 mg/kg [3] [%] |
| --- | --- | --- | --- | --- | --- |
| O=C(Nc1ccc(C(F)(F)F)cc1)NS(=O)(=O)c1cccc(C(F)(F)F)c1 | 15.6 (≈ 37.8 µM) | 39 | – | – | – |
| Cc1ccc(S(=O)(=O)NC(=O)Nc2cc(Cl)c(Cl)c(Cl)c2)cc1 | > 20 | – | 44 | 0 | – |
| COc1cccc(S(=O)(=O)NC(=O)Nc2ccc(Cl)cc2)c1 | 8 (≈ 23.5 µM) | – | 100 | – | – |
| Cc1ccc(S(=O)(=O)NC(=O)Nc2ccc3c(c2)OCO3)cc1 | > 20 | – | 54 | – | – |
| Cc1ccc(S(=O)(=O)NC(=O)Sc2ccc(Cl)cc2)cc1 | 0.9 (≈ 2.63 µM) | 33 | – | – | – |
| Cc1ccc(S(=O)(=O)NC(=O)Nc2ccc(Cl)cc2Cl)cc1 | > 20 | – | 39 | – | – |
| O=C(Nc1ccc(Cl)cc1)NS(=O)(=O)c1ccc2c(c1)CCCC2 | 14.6 (≈ 40 µM) | – | 70 | – | – |
| O=C(Nc1ccc(C(F)(F)F)cc1)NS(=O)(=O)c1ccc(Cl)c(Cl)c1 | 15.5 (≈ 37.5 µM) | 85 | – | – | – |
| Cc1ccccc1S(=O)(=O)NC(=O)Nc1ccc(C(F)(F)F)cc1 | 13.7 (≈ 38.2 µM) | 67 | – | – | – |
| Cc1ccc(S(=O)(=O)NC(=O)Nc2nc(C)cc(C)n2)cc1 | > 20 | – | 0 | – | – |
| COc1ccc(S(=O)(=O)NC(=O)Nc2ccc(Cl)cc2)cc1OC | > 20 | – | 43 | – | – |
| CC(C)(C)c1ccc(S(=O)(=O)NC(=O)Nc2ccc(Cl)cc2)cc1 | 13.5 (≈ 36.8 µM) | – | 84 | – | – |
| O=C(Nc1ccc(Cl)cc1)NS(=O)(=O)c1cccc(Cl)c1 | 9 (≈ 26.1 µM) | 98 | – | – | – |
| COc1ccc(S(=O)(=O)NC(=O)Nc2ccc(C(F)(F)F)cc2)cc1 | 8 (≈ 21.4 µM) | – | – | – | 100 |
| COc1ccc(NC(=O)NS(=O)(=O)c2ccc(C)cc2)cc1OC | > 20 | – | 12 | – | – |
| COC(=O)c1ccc(S(=O)(=O)NC(=O)Nc2ccc(C(F)(F)F)cc2)cc1 | 2.6 (≈ 6.46 µM) | 0 | – | – | – |
| Cc1ccc(S(=O)(=O)NC(=O)Oc2ccc(Cl)cc2)cc1 | > 20 | – | 43 | – | – |
| Cc1ccc(S(=O)(=O)NC(=O)Nc2cc(C)cc(C)c2)cc1 | > 20 | – | 9 | – | – |
| O=C(Nc1ccc(Cl)c(Cl)c1)NS(=O)(=O)c1ccc(Cl)cc1 | 9.9 (≈ 26.1 µM) | 85 | – | – | – |
| Cc1ccc(S(=O)(=O)NC(=O)NC2CCC(C)CC2)cc1 (stereo unspecified) | > 20 | – | 2 | – | – |
| O=C(Nc1ccc(Cl)c(Cl)c1)NS(=O)(=O)c1ccc2c(c1)CCC2 | 9.1 (≈ 23.6 µM) | – | 97 | – | – |
| Cc1ccc(S(=O)(=O)NC(=O)Nc2ccc(Cl)cc2)cc1C | 13.6 (≈ 40.1 µM) | – | 100 | – | – |

| Compound | IC50 (CCRF-CEM) [µg/mL] | inhibition in vivo at 150 mg/kg [1] [%] | inhibition in vivo at 300 mg/kg [2] [%] | Ratio (Rattus norvegicus) | inhibition in vivo at 150 mg/kg [3] [%] |
| --- | --- | --- | --- | --- | --- |
| O=C(Nc1ccc(Br)cc1)NS(=O)(=O)c1ccccc1 | 7.1 (≈ 20 µM) | 82 | – | – | – |
| O=C(Nc1ccc(Cl)cc1)NS(=O)(=O)c1ccc2c(c1)CCO2 | 16.1 (≈ 45.6 µM) | – | 94 | – | – |
| Cc1ccc(S(=O)(=O)NC(=O)N(C)c2ccc(Cl)cc2)cc1 | > 20 | – | 30 | – | – |
| O=C(Nc1ccc(Cl)c(Cl)c1)NS(=O)(=O)c1ccccc1 | 1.5 (≈ 4.35 µM) | – | – | – | 100 |
| Cc1ccc(S(=O)(=O)NC(=O)Nc2ccccn2)cc1 | > 20 | – | 2 | – | – |
| Cc1ccc(S(=O)(=O)NC(=O)Nc2ccc3c(c2)C(=O)CC3)cc1 | > 20 | – | 0 | – | – |
| Cc1ccc(S(=O)(=O)NC(=O)Nc2cc(Cl)c(Cl)cc2C)cc1 | 16 (≈ 42.9 µM) | – | 15 | – | – |
| O=C(Nc1ccc(Cl)cc1)NS(=O)(=O)c1ccc(Oc2ccccc2)cc1 | 19.7 (≈ 48.9 µM) | – | 32 | – | – |
| O=C(Nc1ccc(Cl)cc1)NS(=O)(=O)c1ccccc1 | 3.8 (≈ 12.2 µM) | – | – | – | 100 |
| N#Cc1cccc(S(=O)(=O)NC(=O)Nc2ccc(Cl)cc2)c1 | 13.1 (≈ 39 µM) | – | 19 | – | – |
| Cc1ccc(S(=O)(=O)NC(=O)Nc2ccc(Cl)cc2C(F)(F)F)cc1 | > 20 | – | 24 | – | – |
| O=C(Nc1ccc(Cl)cc1)NS(=O)(=O)c1ccc2ccccc2c1 | 11.2 (≈ 31 µM) | – | 100 | 0 | – |
| O=C(Nc1ccc(Cl)cc1)NS(=O)(=O)c1ccc(Cl)c(Cl)c1 | 14.2 (≈ 37.4 µM) | – | – | – | 100 |
| Cc1ccc(S(=O)(=O)NC(=O)Nc2cccc3ccccc23)cc1 | > 20 | – | 0 | – | – |
| O=C(Nc1ccc(C(F)(F)F)cc1)NS(=O)(=O)c1ccc2c(c1)CCC2 | 12 (≈ 31.2 µM) | – | 71 | – | – |
| Cc1cccc(S(=O)(=O)NC(=O)Nc2ccc(Cl)cc2)c1 | 4.3 (≈ 13.2 µM) | – | – | – | 100 |
| Cc1ccc(S(=O)(=O)NC(=O)Nc2ccc(Cl)cn2)cc1 | > 20 | – | 43 | – | – |
| O=C(Nc1ccc(C(F)(F)F)cc1)NS(=O)(=O)c1ccc(Cl)cc1 | 5.8 (≈ 15.3 µM) | 94 | – | 0 | – |
| O=C(Nc1ccc(Cl)cc1)NS(=O)(=O)c1cccnc1 | 7.1 (≈ 22.8 µM) | – | 3 | – | – |
| O=C(Nc1ccc(C(F)(F)F)cc1)NS(=O)(=O)c1ccccc1 | 6 (≈ 17.4 µM) | 81 | – | – | – |
| Cc1ccc(S(=O)(=O)NC(=O)Nc2nc(Cl)cc(Cl)n2)cc1 | > 20 | – | 0 | – | – |
| Cc1ccc(S(=O)(=O)NC(=O)NC2CCCCC2)cc1 [GLYCYCLAMIDE] | > 20 | – | 56 | – | – |

More lines, main results first:

| IC50 (CCRF-CEM) [µg/mL] | Compound | inhibition in vivo at 150 mg/kg [1] [%] | inhibition in vivo at 300 mg/kg [2] [%] | Ratio (Rattus norvegicus) | inhibition in vivo at 150 mg/kg [3] [%] |
| --- | --- | --- | --- | --- | --- |
| 8.2 (≈ 22.2 µM) | Cc1ccc(S(=O)(=O)NC(=O)Nc2ccc(Br)cc2)cc1 | – | – | – | 100 |
| 14.3 (≈ 37.1 µM) | COc1ccc(S(=O)(=O)NC(=O)Nc2ccc(Br)cc2)cc1 | 99 | – | – | – |
| > 20 | Cc1ccc(S(=O)(=O)NC(=O)Nc2ccccc2Cl)cc1 | – | 1 | – | – |
| 7.4 (≈ 22.1 µM) | Cc1ccc(S(=O)(=O)NC(=O)Nc2ccc([N+](=O)[O-])cc2)cc1 | – | 34 | – | – |
| 12.8 (≈ 39.2 µM) | Cc1ccc(S(=O)(=O)NC(=O)Nc2ccc(F)c(F)c2)cc1 | – | 60 | – | – |
| > 20 | CCCCOC(=O)c1ccc(NC(=O)NS(=O)(=O)c2ccc(C)cc2)cc1 | – | 0 | – | – |
| > 20 | Cc1ccc(S(=O)(=O)NC(=O)Nc2ccccc2C)cc1 | – | 32 | – | – |
| 7.5 (≈ 22.1 µM) | CCc1ccc(S(=O)(=O)NC(=O)Nc2ccc(Cl)cc2)cc1 | – | – | – | 100 |
| 14.1 (≈ 32.5 µM) | O=C(Nc1ccc(Br)cc1)NS(=O)(=O)c1ccc(Br)cc1 | – | – | – | 100 |
| 17.4 (≈ 56.4 µM) | Cc1ccc(S(=O)(=O)NC(=O)Nc2ccc(F)cc2)cc1 | – | 95 | – | – |
| > 20 | Cc1ccc(S(=O)(=O)NC(=O)Nc2ccc(CC#N)cc2)cc1 | – | 10 | – | – |
| 16.9 (≈ 47.9 µM) | CC(=O)c1ccc(S(=O)(=O)NC(=O)Nc2ccc(Cl)cc2)cc1 | – | 55 | – | – |
| > 20 | Cc1ccc(S(=O)(=O)NC(=O)Nc2cccnc2)cc1 | – | 1 | – | – |
| > 20 | COc1ccc(NC(=O)NS(=O)(=O)c2ccc(C)cc2)cc1Cl | – | 0 | – | – |
| > 20 | CCOc1cccc(NC(=O)NS(=O)(=O)c2ccc(C)cc2)c1 | – | 6 | – | – |
| > 20 | Cc1ccc(S(=O)(=O)NC(=O)Nc2ccc(O)cc2)cc1 | – | 10 | – | – |
| 28 (≈ 82.3 µM) | Cc1ccc(S(=O)(=O)NC(=O)Nc2ccc3ccccc3c2)cc1 | – | 5 | – | – |
| 15.3 (≈ 45.5 µM) | COc1ccc(NC(=O)NS(=O)(=O)c2ccc(OC)cc2)cc1 | – | 16 | – | – |
| 15.8 (≈ 42.7 µM) | Cc1ccc(S(=O)(=O)NC(=O)Nc2ccc(Cl)c([N+](=O)[O-])c2)cc1 | – | 30 | – | – |
| 19.6 (≈ 47.1 µM) | Cc1ccc(S(=O)(=O)NC(=O)Nc2ccc(I)cc2)cc1 | 76 | – | – | – |
| > 20 | Cc1ccc(S(=O)(=O)NC(=O)Nc2ccc(Oc3ccccc3)cc2)cc1 | – | 0 | – | – |
| 6.3 (≈ 19.2 µM) | O=C(Nc1ccc(Cl)cc1)NS(=O)(=O)c1ccc(F)cc1 | 79 | – | – | – |
| > 20 | CSc1ccc(NC(=O)NS(=O)(=O)c2ccc(C)cc2)cc1 | – | 17 | – | – |
| 5.8 (≈ 16.1 µM) | Cc1ccc(S(=O)(=O)NC(=O)Nc2ccc(Cl)c(Cl)c2)cc1 | – | 100 | – | – |
| 12.6 (≈ 37 µM) | COc1ccc(S(=O)(=O)NC(=O)Nc2ccc(Cl)cc2)cc1 | – | – | – | 100 |
